# Bcl-XL Bim block: disrupts Bim peptide binding to human Bcl-XL; Q07817; bead flow cytometry, fluorescence; inhibition, % at 10 µM; actives 0.04% (n = 190,000); AID 1007
# Bim-Bcl-2: disrupts Bim peptide binding to human Bcl-2. P10415. Bead-based flow cytometry, Bim peptide-Bcl-2 binding. inhibition, % at 10 µM. actives 0.06% (n = 190,000). AID 950; in the data active = inhibition above about 40%;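 also: 0% = no compound wells with probe peptide and 100% = reference peptide inhibitor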
# Target sequence (P10415 whole entry, looked up): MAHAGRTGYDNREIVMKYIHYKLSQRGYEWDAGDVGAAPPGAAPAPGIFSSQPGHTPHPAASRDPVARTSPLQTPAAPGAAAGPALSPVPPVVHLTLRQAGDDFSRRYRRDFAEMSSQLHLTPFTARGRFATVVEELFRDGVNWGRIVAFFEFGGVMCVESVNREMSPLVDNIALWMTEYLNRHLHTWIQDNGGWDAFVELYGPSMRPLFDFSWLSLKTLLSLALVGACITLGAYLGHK
# Bfl-1 Bim block: inhibitors of Bim-Bfl-1 interaction, human | inhibition, % at 10 µM | Bead-based flow cytometry, Bim-Bfl-1 binding inhibition | Q16548 | actives 0.12% (n = 190,000);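 also: 0% = wells without compound plus tracer and 100% = blocker peptide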
# Bcl-W Bim block: human Bim-Bcl-W interaction inhibition; bead-based flow cytometry, Bim peptide-Bcl-W binding; Q92843; actives 0.02% (n = 190,000); inhibition, % at 10 µM; AID 952;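 also: 0% = bound tracer without compound and 100% = peptide blocker; higher means less fluorescent Bim peptide bound to Bcl-W beads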
# Bcl-B Bim block: inhibitors of Bim-Bcl-B interaction, human; Q9HD36; bead-based flow cytometry, Bim peptide-Bcl-B binding; inhibition, % at 10 µM; actives 0.073% (n = 190,000); AID 951;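 also: 0% = tracer peptide without compound and 100% = reference inhibitor peptide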
# Calb biofilm kill: mixtures killing C. albicans biofilm | C. albicans biofilm persisters + clotrimazole, fluorescence viability; primary screen in compound mixtures of four per well | inhibition, % at 7.6 µM | actives 0.02% (n = 120,000) | AID 1242;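 active = inhibition above 30.3% in the primary screen of four-compound pools, then above 30% when the compound was retested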;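 also: compounds exposed to preformed 24 h biofilms for 48 h; 0% = untreated biofilm control and 100% = clotrimazole plus chlorhexidine kill blank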
#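 Probe or stimulus – Clotrimazole 50 µg/mL co-treatment · System – C. albicans biofilms · Schedule – 24 h biofilm formation, then 48 h compound exposure, 37 °C · Evaluation – percent inhibition of biofilm viability · Technique – 2-h Alamar Blue fluorescence, 535/590 nm excitation/emission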
# Bim-BclXL dose: confirmation of regulators of human Bim-Bcl-XL interaction. shares compounds with Bfl-1 Bim block. bead-based flow cytometry, Bim-Bcl-XL binding. inhibition of binding at 100 µM. 40 tested, under 10 active; call rule not given here
# An asterisk follows results filed as active; / = not tested or not shown. Most compounds without a hit are left out; they make up all but 0.17% or so of the library. Rule as the data show it, unless noted: active = inhibition above about 40%.
SMILES,Bcl-XL Bim block,Bim-Bcl-2,Bfl-1 Bim block,Bcl-W Bim block,Bcl-B Bim block,Calb biofilm kill,Bim-BclXL dose
COc1ccc(N2C(=O)C(Cl)=C(NC3C(=O)N(c4ccccc4)N(C)C3C)C2=O)cc1 (centres undefined),/,/,/,/,/,/,-3.9
COc1ccc(N2C(=O)C(Cl)=C(Oc3cccc(OC)c3)C2=O)cc1,-8,2,43*,0,-39,5,-8.2
O=C(NCc1ccccc1)c1ccc2nc(-c3ccco3)c(-c3ccco3)nc2c1,7,17,43*,19,5,/,15
O=C(Nc1ccccc1C(F)(F)F)c1c(F)cccc1Cl,-3,2,-4,-1,-2,18,/
CCOc1ccccc1CNC(=O)CCNC(=O)Cn1ccc2ccccc2c1=O,-8,-9,-12,2,-4,/,/
CC(=O)Nc1ccc(-n2cc(-c3ccccc3)[nH]c2=S)cc1,-5,-1,27,-1,-37,0,-10
CN(C)/C=C/C(=O)c1ccc(Cl)cc1Cl,-1,-3,-6,-3,-1,17,/
COc1ccc(N(C)C(=O)c2ccc3snnc3c2)cc1,-4,-8,-6,0,-4,/,/
Oc1ccc(NCc2ccccc2OCc2ccccc2)cc1,1,11,34,16,-10,5,-0.78
COC(=O)c1ccc(Sc2ccccc2NS(=O)(=O)c2ccc(NC(C)=O)cc2)nc1,-8,-3,-7,-2,-10,/,/
O=C(CSc1nnc(Cn2c(=O)sc3ccccc32)n1-c1ccccc1)NCc1ccco1,-8,-2,-3,-5,-8,/,/
